Assay results reported in paper PMC8336483 (Chemical Science, 2021).

System: MDA-MB-231 cells
Type: cell-based, human
Conditions: 1 h incubation
Method in brief: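 MDA-MB-231 cells incubated 1 h with fluorescent conjugates or linker-functionalised fluorescein, then analysed by fluorescence correlation spectroscopy in the cytoplasm. Probe hydrodynamic radii and cytoplasmic viscosity were first determined by FCS. Cytoplasmic diffusion coefficients came from autocorrelation curves and were compared with values predicted for free diffusion using a cytoplasm viscosity model.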

FAM-PEG
FCS autocorrelation of fluorescence signal in cells: no autocorrelation of fluorescence signal was detected
